Tests used:
[1] = system: Homo sapiens; assay: Toxicity in healthy human assessed as occurrence of aphthous stomatitis at 62.5 mg, po administered as single dose coadministered with 100 mg of ritonavir; type: organism-based; details: in vivo
[2] = system: Homo sapiens; assay: Toxicity in healthy human assessed as occurrence of flatulence at 50 mg, po administered as single dose relative to control; type: organism-based; details: in vivo
[3] = system: Homo sapiens; assay: Toxicity in healthy human assessed as occurrence of constipation at 25 mg, po administered as single dose relative to control; type: organism-based; details: in vivo
[4] = system: Homo sapiens; assay: Toxicity in healthy human assessed as occurrence of constipation at 5 mg, po administered as single dose relative to control; type: organism-based; details: in vivo
[5] = system: Homo sapiens; assay: Toxicity in healthy human assessed as occurrence of fatigue at 5 mg, po administered as single dose relative to control; type: organism-based; details: in vivo
[6] = system: Homo sapiens; assay: Toxicity in healthy human assessed as occurrence of abdominal pain at 12.5 mg, po administered as single dose relative to control; type: organism-based, Abdomen; details: in vivo
[7] = system: Homo sapiens; assay: Toxicity in healthy human assessed as occurrence of fatigue at 12.5 mg, po administered as single dose coadministered with 100 mg of ritonavir; type: organism-based; details: in vivo
[8] = Apparent volume of distribution at steady state in healthy human at 87.5 mg, po administered as single dose coadministered with 100 mg of ritonavir; type: ADME, organism-based; details: in vivo, read-out: Vss/F
Outline: (§1)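 Healthy male volunteers, fasted overnight, got one oral dose of BILR 355 in PEG solution with 200 ml water. Ritonavir 100 mg was given 10 h before and again with the dose. Plasma was sampled (EDTA) from predose to 144 h and assayed by validated LC-MS/MS. Cmax and Vz/F came from noncompartmental analysis. Vss/F = CL/F·(MRTp.o. − 1/Ka), with Ka from compartmental modelling.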

[9] = system: Homo sapiens; assay: Ratio of half life in human at 50 mg, po in presence of 100 mg of ritonavir to half life in human at 50 mg, po; type: ADME, organism-based; details: in vivo
[10] = Drug excretion in healthy human urine assessed as unchanged drug at 100 mg, po administered as single dose by high-pressure liquid chromatography-tandem mass spectrometry/mass spectrometry method; type: ADME, organism-based; details: read-out: Drug uptake
Outline: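 Urine was collected by weight after one oral dose of BILR 355 in PEG solution in fasted healthy males. Intervals were predose blank, 0-6, 6-24 and 24-72 h, with the bladder voided before each. Aliquots were stored at −20°C and assayed by LC-MS/MS. fe = amount of unchanged drug excreted (Ae) as a percentage of the administered dose.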

[11] = system: Homo sapiens; assay: Toxicity in healthy human assessed as occurrence of fatigue at 87.5 mg, po administered as single dose coadministered with 100 mg of ritonavir; type: organism-based; details: in vivo
[12] = system: Homo sapiens; assay: Toxicity in healthy human assessed as occurrence of increase in alanine aminotransferase level at 25 mg, po administered as single dose relative to control; type: organism-based; details: in vivo
[13] = system: Homo sapiens; assay: Toxicity in high fat fed healthy human assessed as occurrence of fatigue at 50 mg, po administered as single dose coadministered with 100 mg of ritonavir; type: organism-based; details: in vivo
[14] = system: Homo sapiens; assay: Ratio of half life in human at 12.5 mg, po in presence of 100 mg of ritonavir to half life in human at 12.5 mg, po; type: ADME, organism-based; details: in vivo
[15] = Apparent volume of distribution at steady state in healthy human at 50 mg, po administered as single dose; type: ADME, organism-based; details: in vivo, read-out: Vss/F
Outline: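 Single fasting oral dose of BILR 355 in PEG solution with 200 ml tap water, given to healthy males. Standard breakfast came 60-90 min after the dose. EDTA plasma was sampled predose to 144 h, stored below −18°C and assayed by LC-MS/MS after protein precipitation. Noncompartmental analysis gave Vz/F. Vss/F = CL/F·(MRTp.o. − 1/Ka), with Ka from compartmental modelling.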

[16] = Apparent oral clearance in healthy human at 12.5 mg, po administered as single dose; type: ADME, organism-based; details: in vivo
Outline: (§2)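 Healthy male volunteers, six active plus two placebo per dose group, single oral dose in PEG solution with 200 ml water after overnight fast; breakfast 60 to 90 min post-dose. EDTA plasma sampled predose to 144 h. Assayed by validated LC-MS/MS after protein precipitation. Noncompartmental analysis, AUC by linear up/log down trapezoidal rule; Vss = CL/F·(MRTp.o. − 1/Ka).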

[17] = Apparent oral clearance in healthy human at 5 mg, po administered as single dose coadministered with 100 mg of ritonavir; type: ADME, organism-based; details: in vivo
Outline: (§3)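 Healthy male volunteers, fasted. Ritonavir 100 mg given 10 h before and again together with single oral BILR 355 in PEG solution. EDTA plasma sampled predose to 144 h. LC-MS/MS assay after protein precipitation. Noncompartmental analysis, AUC by linear up/log down trapezoidal rule; Vss = CL/F·(MRTp.o. − 1/Ka).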

[18] = Apparent volume of distribution in terminal phase in healthy human at 50 mg, po administered as single dose coadministered with 100 mg of ritonavir; type: ADME, organism-based; details: in vivo, read-out: Vz/F; outline: as §1
[19] = AUC (0 to infinity) in high fat fed healthy human at 50 mg, po administered as single dose coadministered with 100 mg of ritonavir; type: ADME, organism-based; set-up: dose 50 mg, time infinity, route oral; details: plasma
Outline: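 Fed cohort of 6 healthy men given an FDA-type high-fat breakfast (about 150, 250 and 500 to 600 cal from protein, carbohydrate and fat) 30 min before dosing. Ritonavir 100 mg given 10 h earlier and again with the single oral dose in PEG solution. Plasma sampled to 144 h, LC-MS/MS, noncompartmental analysis.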

[20] = system: Homo sapiens; assay: Toxicity in healthy human assessed as occurrence of palpitations at 25 mg, po administered as single dose relative to control; type: organism-based; details: in vivo
[21] = AUC (0 to infinity) in healthy human at 12.5 mg, po administered as single dose; type: ADME, organism-based; set-up: dose 12.5 mg, route oral, time infinity; details: plasma; outline: as §2
[22] = system: Homo sapiens; assay: Toxicity in healthy human assessed as occurrence of frequent bowel movements at 75 mg, po administered as single dose relative to control; type: organism-based; details: in vivo
[23] = Apparent oral clearance in healthy human at 37.5 mg, po administered as single dose coadministered with 100 mg of ritonavir; type: ADME, organism-based; details: in vivo; outline: as §3
[24] = system: Homo sapiens; assay: Toxicity in healthy human assessed as occurrence of fatigue at 50 mg, po administered as single dose coadministered with 100 mg of ritonavir; type: organism-based; details: in vivo
[25] = Apparent volume of distribution at steady state in healthy human at 12.5 mg, po administered as single dose coadministered with 100 mg of ritonavir; type: ADME, organism-based; details: in vivo, read-out: Vss/F; outline: as §3
[26] = system: Homo sapiens; assay: Toxicity in healthy human assessed as occurrence of abdominal pain at 1 mg, po administered as single dose relative to control; type: organism-based, Abdomen; details: in vivo
[27] = Mean residence time in healthy human at 50 mg, po administered as single dose; type: ADME, organism-based; details: in vivo
[28] = system: Homo sapiens; assay: Toxicity in healthy human assessed as occurrence of constipation at 1 mg, po administered as single dose relative to control; type: organism-based; details: in vivo
[29] = system: Homo sapiens; assay: Toxicity in healthy human assessed as occurrence of maculopapular rash at 75 mg, po administered as single dose coadministered with 100 mg of ritonavir; type: organism-based; details: in vivo
[30] = system: Homo sapiens; assay: Toxicity in healthy human assessed as occurrence of diarrhea at 62.5 mg, po administered as single dose coadministered with 100 mg of ritonavir; type: organism-based; details: in vivo
[31] = Renal clearance in healthy human at 25 mg, po administered as single dose by high-pressure liquid chromatography-tandem mass spectrometry/mass spectrometry method; type: ADME, organism-based, Kidney; details: in vivo, read-out: CL_renal (converted)

CCN1c2ncc(CCOc3cc[n+]([O-])c4ccccc34)cc2C(=O)N(C)c2cccnc21 [BILR 355]
Activity [1]: 0%
Activity [2]: 0%
Activity [3]: 16.7%
Activity [4]: 0%
Activity [5]: 0%
Activity [6]: 0%
Activity [7]: 0%
Vd/F [8]: 112 L
Ratio [9]: 4.6
dose excreted [10]: 0.816%
Activity [11]: 0%
Activity [12]: 0%
Activity [13]: 16.7%
Ratio [14]: 3.9
Vd/F [15]: 390 L
CL/F [16]: 4100 mL/min
CL/F [17]: 122 mL/min
Vd/F [18]: 129 L
AUC(0-inf) [19]: 8300 ng·h/mL
Activity [20]: 0%
AUC(0-inf) [21]: 71.8 ng·h/mL
Activity [22]: 16.7%
CL/F [23]: 109 mL/min
Activity [24]: 0%
Vd/F [25]: 153 L
Activity [26]: 0%
MRT [27]: 3.2 h
Activity [28]: 0%
Activity [29]: 0%
Activity [30]: 0%
CL renal [31]: 11.5 mL/min

— ChEMBL document CHEMBL1629563, “Pharmacokinetic and safety evaluation of BILR 355, a second-generation nonnucleoside reverse transcriptase inhibitor, in healthy volunteers” (Antimicrob Agents Chemother, 2008)
